Measured values collected from several papers.
Compare with care: the assays were run in different laboratories. pIC50, pKd: −log10 of the molar value.
KIT: Mast/stem cell growth factor receptor Kit (KIT, Homo sapiens, UniProt P10721)

With `CNC(=O)c1cc2c(Oc3ccc(NC(=O)C4(C(=O)Nc5ccc(F)cc5)CC4)cc3)ccnc2cc1OC` the pIC50 was 7.82 (Mast/stem cell growth factor receptor Kit (KIT, Homo sapiens, UniProt P10721, V560G); enzyme activity; inhibitor; radiometric).
The pKd of `C=CC(=O)Nc1cccc(CN2C(=O)N(c3c(Cl)c(OC)cc(OC)c3Cl)Cc3cnc(NCCCCN(CC)CC)nc32)c1` is reported as 6.38 (KIT; binding; competition with immobilised ligand).
The pIC50 of `COc1ccc2c(Oc3ccc4c(C(=O)Nc5ccccc5N)cccc4c3)ccnc2c1` is reported as 8.40 (KIT; enzyme activity; inhibitor).
For `Cc1cnc(-c2ccc(-c3ccc(NC(=O)Nc4c(F)cc(F)cc4F)cc3F)c3c2C(=O)NC3)[nH]1`, the pIC50 was 7.53 (KIT; enzyme activity; inhibitor).
`CN(C)c1ccc(C=C2C(=O)Nc3ccccc32)cc1` has a pIC50 of 7.08 (KIT; enzyme activity; inhibitor; radiometric).
For `CCN1CCN(Cc2ccc(C(=O)Nc3ccc(C)c(Oc4ccc5c(c4)CC(=O)N5)c3)cc2C(F)(F)F)CC1`, the pIC50 was less than 5.00 (KIT; enzyme activity; inhibitor).
`Cc1ccc(NC(=O)c2ccc(CN3CCS(=N)(=O)CC3)cc2)cc1Nc1nccc(-c2cccnc2)n1` has a pKd of 7.96 (KIT; binding; competition with immobilised ligand).
`CN1CCN(c2ccc(Nc3ncc4cc(C#N)c(=O)n(C5CCCC5)c4n3)cc2)CC1` has a pIC50 of 7.38 (KIT; enzyme activity; inhibitor).
